# From article PMC3580954 (Biopolymers, 2013)
# Where a chain is given by its changes, count along the chain named. Residues, ends and D or L forms follow the SMILES beside them.
# Experiments:
# Format in all cases: cell-based
# Conditions in all cases: SD
# [1] = biological target: T1, wt hPrRP receptor (Homo sapiens, UniProt P49683); assay: Signal transduction
# T1 sequence (P49683 1-370): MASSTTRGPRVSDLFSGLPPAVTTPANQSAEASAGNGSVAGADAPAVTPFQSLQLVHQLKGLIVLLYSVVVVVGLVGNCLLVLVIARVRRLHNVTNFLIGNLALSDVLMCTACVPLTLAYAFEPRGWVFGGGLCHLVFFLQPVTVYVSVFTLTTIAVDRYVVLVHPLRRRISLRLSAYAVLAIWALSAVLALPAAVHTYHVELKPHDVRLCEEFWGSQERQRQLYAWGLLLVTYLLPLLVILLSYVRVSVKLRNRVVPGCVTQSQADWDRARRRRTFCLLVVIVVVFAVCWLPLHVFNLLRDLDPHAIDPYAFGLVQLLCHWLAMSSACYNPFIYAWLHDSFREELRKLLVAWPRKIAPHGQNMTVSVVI
# Procedure, shortened: (§1)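 COS-7 cells were transiently transfected with 0.4 µg plasmid of human PrRP receptor or its site-directed mutant, C-terminally fused to EYFP. One day after transfection and 16 h before stimulation, cells were labelled with 2 µCi/mL [³H]myo-inositol. They were then stimulated with increasing peptide concentrations for 1 h at 37°C in DMEM with 10 mM LiCl, and lysed in 0.1 M NaOH. IP was separated by anion exchange and counted by scintillation. EC50 came from concentration-response curves; runs were in duplicate, repeated ≥2 times.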
# [2] = biological target: T2, Y^2.64A PrRP receptor (Homo sapiens, UniProt P49683, Y120A); assay: IP accumulation assay, Y^2.64A receptor mutant
# T2 sequence (P49683 1-370 Y120A): T1 sequence (P49683 1-370) with Y120A
# Procedure, shortened: as §1
# [3] = biological target: T3, F^2.66A PrRP receptor (Homo sapiens, UniProt P49683, F122A); assay: IP accumulation assay, F^2.66A receptor mutant
# T3 sequence (P49683 1-370 F122A): T1 sequence (P49683 1-370) with F122A
# [4] = biological target: T4, E^2.67A PrRP receptor (Homo sapiens, UniProt P49683, E123A); assay: IP accumulation assay, E^2.67A receptor mutant
# T4 sequence (P49683 1-370 E123A): T1 sequence (P49683 1-370) with E123A
# [5] = biological target: T5, R^2.69A PrRP receptor (Homo sapiens, UniProt P49683, R125A); assay: IP accumulation assay, R^2.69A receptor mutant
# T5 sequence (P49683 1-370 R125A): T1 sequence (P49683 1-370) with R125A
# [6] = biological target: T6, W^2.71A PrRP receptor (Homo sapiens, UniProt P49683, W127A); assay: IP accumulation assay, W^2.71A receptor mutant
# T6 sequence (P49683 1-370 W127A): T1 sequence (P49683 1-370) with W127A
# Procedure, shortened: as §1
# [7] = biological target: T7, F^2.73A PrRP receptor (Homo sapiens, UniProt P49683, F129A); assay: IP accumulation assay, F^2.73A receptor mutant
# T7 sequence (P49683 1-370 F129A): T1 sequence (P49683 1-370) with F129A
compound,measurement,setting,value
CC[C@H](C)[C@H](NC(=O)CNC(=O)[C@H](CCCNC(=N)N)NC(=O)[C@H](CO)NC(=O)[C@H](C)NC(=O)[C@H](Cc1ccc(O)cc1)NC(=O)[C@H](Cc1c[nH]c2ccccc12)NC(=O)[C@H](C)NC(=O)[C@@H]1CCCN1C(=O)[C@H](CC(N)=O)NC(=O)[C@@H](NC(=O)[C@H](CC(=O)O)NC(=O)[C@@H]1CCCN1C(=O)[C@@H](N)[C@@H](C)O)[C@@H](C)CC)C(=O)N[C@@H](CCCNC(=N)N)C(=O)N1CCC[C@H]1C(=O)N[C@H](C(=O)NCC(=O)N[C@@H](CCCNC(=N)N)C(=O)N[C@@H](Cc1ccccc1)C(N)=O)C(C)C [PrRP20] (H-TPDINPAWYASRGIRPVGRF-NH2),EC50,[1],2.2 ± 0.3 nM
same,EC50,[2],50 ± 7.5 nM
same,EC50,[3],6.2 ± 3.3 nM
same,EC50,[4],7.2 ± 3.4 nM
same,EC50,[5],4.2 ± 2.5 nM
same,EC50,[6],593 ± 78 nM
same,EC50,[7],4.4 ± 2 nM
